Experimental data from different studies.
Compare with care: the assays were run in different laboratories. pIC50: −log10 of the molar value.
Read-out: cell growth or viability

SMILES	cell line	assay	setting	measurement	value
CC[C@]1(O)C[C@H]2CN(CCc3c([nH]c4ccccc34)[C@@](C(=O)OC)(c3cc4c(cc3OC)N(C=O)[C@H]3[C@@](O)(C(=O)OC)[C@H](OC(C)=O)[C@]5(CC)C=CCN6CC[C@]43[C@@H]65)C2)C1	NALM-6	MTT	48 h	pIC50	9.06
c1ccc(-c2ccccn2)nc1	L02	MTT	48 h	pIC50	< 4.30
COc1cc2nccc(Oc3ccc(NC(=O)C4(C(=O)Nc5ccc(F)cc5)CC4)cc3)c2cc1OC	OCI-AML-3	trypan blue	72 h	pIC50	< 5.05
Cc1ccc2c(Br)cc(Br)c(O)c2n1	L02	MTT	48 h	pIC50	< 4.00
Cc1cnc(-c2ccc(-c3ccc(NC(=O)Nc4c(F)cc(F)cc4F)cc3F)c3c2C(=O)NC3)[nH]1	OCI-AML-3	–	–	pIC50	7.93
C=C(C)C(=O)Nc1ccc(-c2c(-c3ccc(Oc4nccc(C)n4)c(F)c3)c3c(N)ncnc3n2C)cc1	Li-7	ATP luminescence	96 h	pIC50	< 5.00
Cc1cc(Oc2ccc(NC(=O)c3sc(-c4ccc(F)cc4)nc3C)cc2)c2nncn2n1	L02	MTT	–	pIC50	< 4.30
CC(=O)c1cccc(/N=N/c2cc(/C=C/C(=O)O)ccc2O)c1	PANC-1	MTT	–	pIC50	< 4.30
Cc1cc(Oc2ccc(NC(=O)c3sc(-c4ccccn4)nc3C)cc2F)n2ncnc2n1	L02	MTT	–	pIC50	< 4.30
Nc1nc(Nc2ccc3c(c2)CC[C@@H](N2CCCC2)CC3)nn1-c1cc2c(nn1)-c1ccccc1CCC2	OCI-AML-3	trypan blue	72 h	pIC50	5.54
COc1cc2c(Oc3ccc(NC(=O)C4(C(=O)Nc5ccc(F)cc5)CC4)cc3F)ccnc2cc1OCCCN1CCOCC1	L02	MTT	–	pIC50	< 4.30
COc1ccnc(COc2ccc(NC(=O)Nc3ccc(Cl)cc3)cc2)c1OC	L02	MTT	72 h	pIC50	< 4.00
CO[C@H]1/C=C\C=C(/C)C(=O)NC2=C(c3ccccc3)C(=O)C(NCCN(C)C)=C(C[C@@H](C)C[C@H](OC)[C@H](O)[C@@H](C)/C=C(\C)[C@@H]1OC(N)=O)C2=O	ARPE-19	MTT	–	pIC50	5.09
Oc1ccc(Nc2nc(-c3ccc(Cl)cc3)cs2)cc1	WM-115	MTS	72 h	pIC50	4.93
COCCCOc1ccnc(COc2ccc(NC(=O)Nc3ccc(F)cc3)cc2)c1C	L02	MTT	72 h	pIC50	< 4.00
Cc1cc(Oc2ccc(NC(=O)c3sc(-c4cccnc4)nc3C)cc2)n2ncnc2n1	L02	MTT	–	pIC50	< 4.30
C#Cc1cccc(Nc2ncnc3cc(OCCOC)c(OCCOC)cc23)c1	PANC-1	MTT	–	pIC50	7.30
CC[C@@H](C)[C@H](N)C(=O)N1Cc2ccccc2C1	OCI-AML2	ATP luminescence	–	pIC50	6.52

SMILES	cell line	assay	setting	measurement	value
Cc1cc(Oc2ccc(NC(=O)c3cnn(-c4ccc(Cl)cc4)c3C(F)(F)F)cc2F)n2ncnc2n1	L02	MTT	–	pIC50	< 4.30
COCCCOc1ccnc(COc2ccc(NC(=O)Nc3ccc(Cl)c(C(F)(F)F)c3)cc2)c1C	L02	MTT	72 h	pIC50	< 4.00
Cc1ccc(S(=O)(=O)N(C)CC(=O)N(Cc2ccc(C3CCCCC3)cc2)c2ccc(C(=O)O)c(O)c2)cc1	OCI-AML2	–	–	pIC50	4.44
COC1=C2C[C@@H](C)C[C@H](OC)[C@H](O)[C@@H](C)/C=C(\C)[C@H](OC(N)=O)[C@@H](OC)/C=C\C=C(/C)C(=O)NC(=CC1=O)C2=O	ARPE-19	MTT	–	pIC50	7.00
COc1ccc(C(=O)O[C@@H]2CN3Cc4c(cc5c(c4OC)OCO5)[C@@]24C=C[C@H](OC)C[C@@H]34)cc1OC	PANC-1	WST-1	–	pIC50	5.64
COCCCOc1ccnc(COc2ccc(NC(=O)Nc3cccc(C(F)(F)F)c3)cc2)c1C	L02	MTT	72 h	pIC50	< 4.00
CO[C@H]1/C=C\C=C(/C)C(=O)NC2=C(C)C(=O)C(NCCN(C)C)=C(C[C@@H](C)C[C@H](OC)[C@H](O)[C@@H](C)/C=C(\C)[C@@H]1OC(N)=O)C2=O	ARPE-19	MTT	–	pIC50	< 4.70
O=C(N/N=C/c1c(O)ccc2ccccc12)c1cc(-c2ccc3ccccc3c2)n[nH]1	WM-115	MTS	24 h	pIC50	5.01
Cc1cc(Oc2ccc(NC(=O)c3sc(-c4ccncc4)nc3C)cc2F)c2nncn2n1	L02	MTT	–	pIC50	< 4.30
COCCCOc1ccnc(COc2ccc(NC(=O)Nc3cc(F)cc(F)c3)cc2)c1C	L02	MTT	72 h	pIC50	< 4.00
COc1cccc2c1C(=O)c1c(O)c3c(c(O)c1C2=O)C[C@@](O)(C(=O)CO)C[C@@H]3O[C@H]1C[C@H](N)[C@H](O)[C@H](C)O1	CCD-986Sk	MTT	48 h	IC50	> 10 µg/mL
Cc1c(OCC(F)(F)F)ccnc1COc1ccc(NC(=O)Nc2ccc(F)cc2)cc1	L02	MTT	72 h	pIC50	< 4.00
COc1cc(-c2ncn(/C=C\C(=O)OC(C)C)n2)cc(C(F)(F)F)c1	OCI-AML2	–	72 h	pIC50	7.77
COc1c(C)cnc(COc2ccc(NC(=O)Nc3ccc(Cl)cc3)cc2)c1C	L02	MTT	72 h	pIC50	< 4.00
N[C@@H](CC(=O)N1CCN(C(c2ccc(F)cc2)c2ccc(F)cc2)CC1)C(=O)N1Cc2ccccc2C1	OCI-AML2	ATP luminescence	48 h	pIC50	5.85
Clc1ccnc2c1ccc1c(Cl)ccnc12	L02	MTT	48 h	pIC50	< 4.30
COCCCOc1ccnc(COc2ccc(NC(=O)Nc3ccc(OC)cc3)cc2)c1C	L02	MTT	72 h	pIC50	< 4.00
